Assay results from ChEMBL document CHEMBL1127290, “1-(2,5-Dimethoxy-4-(trifluoromethyl)phenyl)-2-aminopropane: a potent serotonin 5-HT2A/2C agonist” (J Med Chem, 1994).

Key:
Type in all cases: functional
[1] = substrate: COc1cc(C(F)(F)F)c(OC)cc1CC(C)N; assay: (§1) The maximum responses of [3H]- inositol monophosphate accumulation in cells expressing the 5-hydroxytryptamine 2C receptor
Method in brief: (§2)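 A9 cells expressing cloned 5-HT2C receptor, labelled 18 h with 1 μCi/mL [3H]inositol in inositol-free DMEM with dialysed serum. Compounds given 60 min with 10 mM LiCl in Krebs bicarbonate buffer, then [3H]inositol monophosphate accumulation measured. Expressed as % of the 5-HT (10^-5 M) maximum minus control. Vmax by nonlinear regression. Triplicates in three experiments, mean ± SE.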

[2] = substrate: COc1cc(C(F)(F)F)c(OC)cc1CCN; assay: as §1; method in brief: as §2
[3] = substrate: COc1cc(CC(C)N)c(OC)cc1I; assay: as §1; method in brief: as §2
[4] = substrate: COc1cc(C(F)(F)F)c(OC)cc1CC(C)N; assay: (§3) The maximum responses of [3H]- inositol monophosphate accumulation in cells expressing the 5-hydroxytryptamine 2A receptor
[5] = substrate: COc1cc(C(F)(F)F)c(OC)cc1CCN; assay: as §3
[6] = substrate: COc1cc(CC(C)N)c(OC)cc1I; assay: as §3

| Protein | Vmax [1] | Vmax [2] | Vmax [3] | Vmax [4] | Vmax [5] | Vmax [6] |
| --- | --- | --- | --- | --- | --- | --- |
| 5-hydroxytryptamine receptor 2C (Mus musculus), P34968 (protein) MVNLGTAVRSLLVHLIGLLVWQFDISISPVAAIVTDTFNSSDGGRLFQFPDGVQNWPALSIVVIIIMTIGGNILVIMAVSMEKKLHNATNYFLMSLAIADMLVGLLVMPLSLLAILYDYVWPLPRYLCPVWISLDVLFSTASIMHLCAISLDRYVAIRNPIEHSRFNSRTKAIMKIAIVWAISIGVSVPIPVIGLRDESKVFVNNTTCVLNDPNFVLIGSFVAFFIPLTIMVITYFLTIYVLRRQTLMLLRGHTEEELRNISLNFLKCCCKKGDEEENAPNPNPDQKPRRKKKEKRPRGTMQAINNEKKASKVLGIVFFVFLIMWCPFFITNILSVLCGKACNQKLMEKLLNVFVWIGYVCSGINPLVYTLFNKIYRRAFSKYLRCDYKPDKKPPVRQIPRVAATALSGRELNVNIYRHTNERVVRKANDTEPGIEMQVENLELPVNPSNVVSERISSV | 82 | 80 | 82 |  |  |  |
| 5-hydroxytryptamine receptor 2A (Mus musculus), P35363 (protein) MEILCEDNISLSSIPNSLMQLGDDSRLYPNDFNSRDANTSEASNWTIDAENRTNLSCEGYLPPTCLSILHLQEKNWSALLTTVVIILTIAGNILVIMAVSLEKKLQNATNYFLMSLAIADMLLGFLVMPVSMLTILYGYRWPLPSKLCAVWIYLDVLFSTASIMHLCAISLDRYVAIQNPIHHSRFNSRTKAFLKIIAVWTISVGISMPIPVFGLQDDSKVFKEGSCLLADDNFVLIGSFVAFFIPLTIMVITYFLTIKSLQKEATLCVSDLSTRAKLSSFSFLPQSSLSSEKLFQRSIHREPGSYAGRRTMQSISNEQKACKVLGIVFFLFVVMWCPFFITNIMAVICKESCNENVIGALLNVFVWIGYLSSAVNPLVYTLFNKTYRSAFSRYIQCQYKENRKPLQLILVNTIPTLAYKSSQLQVGQKKNSQEDAEPTANDCSMVTLGNQHSEEMCTDNIETVNEKVSCV |  |  |  | 91 | 58 | 94 |
